Screening data (PubChem)
Sampled rows, rich in hits. Any-hit rate of the full collection: about 0.95%.
CSN deneddyl inh – blocks human CSN-mediated cullin deneddylation. Q92905. Purified CSN, SCF-Nedd8-OG deneddylation, fluorescence polarization. inhibition, % at 12.5 µM. AID 651999. 360,000 tested, 0.38% active;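 active means pattern-corrected inhibition above about 35%, with an unprinted fluorescence ratio check between 0.5 and 1.5, limit read from the data, passing the limit was not always enough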;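 further: 0% = enzyme with substrate and 100% = substrate without enzyme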
Target sequence (Q92905 whole entry, looked up, one chain of several): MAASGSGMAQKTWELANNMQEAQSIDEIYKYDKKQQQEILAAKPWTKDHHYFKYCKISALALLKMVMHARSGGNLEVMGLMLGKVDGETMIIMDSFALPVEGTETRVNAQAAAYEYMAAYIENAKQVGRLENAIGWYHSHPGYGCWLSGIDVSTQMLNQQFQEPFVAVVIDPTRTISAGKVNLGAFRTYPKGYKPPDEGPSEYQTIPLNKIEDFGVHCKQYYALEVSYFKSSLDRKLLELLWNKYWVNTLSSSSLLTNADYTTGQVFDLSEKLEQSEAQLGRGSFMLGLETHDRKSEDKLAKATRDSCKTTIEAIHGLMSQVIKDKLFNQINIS
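test system = HEK293T-derived human Csn5 enzyme | amount = 0.24 nM Csn5 enzyme, final concentration | medium = Tris/NaCl/DTT buffer, pH 7.5 | schedule = 90 min reaction at room temperature | signal = FP | evaluation = inhibition of Csn5 cleavage, % | compound dosing = single dose of 12.5 µM compound with 0.25% DMSO | probe or stimulus = 10 nM SCFSkp2-Nedd8OG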
HNF4A DNA FP – change in binding of human HNF4 alpha to DNA; P41235; HNF4a-FITC DNA binding, fluorescence polarization, 1 h; activity change, % at 10 µM; 360,000 tested, 0.3% active; in the data active means activity change above about 30%, passing the limit was not always enough
ASAP1 GAP inh – inhibitors of human ASAP1 ArfGAP activity; ASAP1-stimulated ARF1 GTP hydrolysis, GDP FP detection; inhibition, % at 16.5 µM; 360,000 tested, 0.19% active; in the data active means inhibition above about 25%;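 further: 0% = vehicle with enzyme and substrate and 100% = no enzyme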
ARFGAP1 inh – rat ARFGAP1 inhibition; inhibition, % at 16.5 µM; Arfgap1-stimulated ARF1 GTP hydrolysis, GDP FP detection; 360,000 tested, 0.26% active; Q62848;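 active means inhibition above a per-plate limit, mean inhibition of low control wells plus 3 SD, cut at about 25% in these data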;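 further: 0% = DMSO wells with enzyme and 100% = wells lacking Arfgap1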
Target sequence (Q62848 1-136 limits assumed): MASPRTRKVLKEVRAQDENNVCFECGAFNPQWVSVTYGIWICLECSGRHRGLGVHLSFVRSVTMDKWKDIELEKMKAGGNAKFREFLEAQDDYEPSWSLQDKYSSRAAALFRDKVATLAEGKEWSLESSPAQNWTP
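system = rat Arfgap1 catalytic domain, aa 1-136 | technique = FP, GDP Alexa 633 tracer displaced from anti-GDP antibody, 620/688 nm | compound = one concentration, 16.5 µM, DMSO 1.26% | medium = HEPES-based buffer, pH 7.5 | timing = compound-enzyme preincubation 20 min, reaction 120 min, detection 60 min, 25 °C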
ARFGAP1 confirm – rat ARFGAP1 inhibition, confirmed; ARFGAP1-stimulated ARF1 GTP hydrolysis, GDP tracer FP; AID 651608; inhibition, % at 16.5 µM; shares compounds with ARFGAP1 inh; 890 tested, 30% active;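 active means average inhibition over triplicates above the hit cutoff set in the earlier primary screen, cut at about 25% in these data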;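 further: 0% = Arfgap1 plus ARF1-GTP with DMSO and 100% = wells lacking Arfgap1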
Active calls of the source: *.

For O=C(NCc1cccnc1)c1ccc(COc2ccc(Cl)cc2)cc1 the results were CSN deneddyl inh -1.9, HNF4A DNA FP 4.4, ASAP1 GAP inh 18.0, ARFGAP1 inh 27.6* and ARFGAP1 confirm 1.3.
OC[C@@H]1CN(Cc2ccc(F)cc2)C[C@H](n2cnc3c(Nc4ccccc4)ncnc32)O1 was read as CSN deneddyl inh 1.7, HNF4A DNA FP 0.4, ASAP1 GAP inh -2.3, ARFGAP1 inh 38.2* and ARFGAP1 confirm 1.3.
CC1CCCCc2nc3c(c(=O)n21)CCCC3 (stereo not drawn) was read as CSN deneddyl inh -3.1, HNF4A DNA FP 2.4, ASAP1 GAP inh 0.5 and ARFGAP1 inh -6.2.
`COc1cc(/C=N/NC(=O)c2cc(-c3cccc(Br)c3)nc3ccccc23)cc(OC)c1O` gave CSN deneddyl inh -1.4, HNF4A DNA FP -0.1, ASAP1 GAP inh 5.6, ARFGAP1 inh 27.2* and ARFGAP1 confirm 6.8.
`Cc1ccc(OCC(=O)Oc2cccc(C)c2)cc1` gave CSN deneddyl inh 2.9, HNF4A DNA FP 3.0, ASAP1 GAP inh 7.7, ARFGAP1 inh 25.9* and ARFGAP1 confirm -5.3.
For COc1ccc(N2C(=O)[C@@H]3[C@H](C2=O)[C@H]2c4ccccc4C=CN2[C@@H]3C(=O)Nc2ccccc2)cc1 the results were CSN deneddyl inh -68.1, HNF4A DNA FP 100.9, ASAP1 GAP inh 7.9 and ARFGAP1 inh -1.2.
CCn1c(CNC(=O)c2cccs2)nnc1SCC(=O)Nc1cc(Cl)ccc1C was read as CSN deneddyl inh -6.1, HNF4A DNA FP 0.9, ASAP1 GAP inh -0.7 and ARFGAP1 inh -1.2.
`COc1ccc(NC(=S)N2CCC(C(=O)c3ccc(F)cc3)CC2)cc1` gave CSN deneddyl inh 2.2, HNF4A DNA FP 0.9, ASAP1 GAP inh -11.9 and ARFGAP1 inh -10.6.
`Cc1cccc(OCC(=O)OC2CCN(C)CC2)c1` gave CSN deneddyl inh 5.2, HNF4A DNA FP -4.0, ASAP1 GAP inh -4.0, ARFGAP1 inh 26.4* and ARFGAP1 confirm -0.1.
`Cc1sc2nc(SCC(=O)N3CC(C)OC(C)C3)n(C)c(=O)c2c1C` (stereo not drawn) gave CSN deneddyl inh 7.4, HNF4A DNA FP -1.2, ASAP1 GAP inh -1.6, ARFGAP1 inh 25.6* and ARFGAP1 confirm -2.0.
For COc1ccc(-n2nc(C)cc2Nc2ccccc2C(=O)O)cc1 the results were CSN deneddyl inh -4.2, HNF4A DNA FP 1.1, ASAP1 GAP inh -5.9, ARFGAP1 inh 24.8* and ARFGAP1 confirm 0.3.
For O=C(Cn1c2ccc(F)cc2c2nc3n(c(=O)c21)CCS3)NC1CCCC1 the results were CSN deneddyl inh 2.2, HNF4A DNA FP -1.8, ASAP1 GAP inh 3.2 and ARFGAP1 inh -3.8.
O=C(CCc1c[nH]c2ccccc12)Nc1ccc(Nc2ccncc2)cc1 was read as ASAP1 GAP inh 2.4 and ARFGAP1 inh 9.9.
For COc1ccc(CNC(=O)COC(=O)Cc2ccc(Br)cc2)cc1 the results were CSN deneddyl inh 2.6, HNF4A DNA FP 1.0, ASAP1 GAP inh -8.1 and ARFGAP1 inh -0.1.
For O=C(c1cc([N+](=O)[O-])cc([N+](=O)[O-])c1)N(c1ccccn1)c1ccccn1 the results were CSN deneddyl inh -1.2, HNF4A DNA FP -0.7, ASAP1 GAP inh -6.1 and ARFGAP1 inh -5.5.
`COc1ccc(-c2csc(NC(=O)CN3C(=O)NC4(CCCC4)C3=O)n2)cc1OC` gave CSN deneddyl inh 1.0, HNF4A DNA FP -1.4, ASAP1 GAP inh -7.1, ARFGAP1 inh 26.8* and ARFGAP1 confirm 4.2.
`COC(=O)c1ccc2c(c1)C(C)(C)C(/C=C/c1ccc(OC)c(OC)c1OC)=[N+]2C` gave CSN deneddyl inh 5.9, HNF4A DNA FP 1.8, ASAP1 GAP inh -4.7 and ARFGAP1 inh 7.2.
`CCCNC(=O)Cn1cnc2sc(C(=O)N3CCN(c4ccc(F)cc4)CC3)c(C)c2c1=O` gave CSN deneddyl inh 4.5, HNF4A DNA FP 12.4, ASAP1 GAP inh 6.3, ARFGAP1 inh 26.1* and ARFGAP1 confirm 3.7.
For O=c1[nH]c(CN2CCN(c3ccccn3)CC2)nc2c(Br)cc(Br)cc12 the results were CSN deneddyl inh 2.1, HNF4A DNA FP 4.4, ASAP1 GAP inh 14.6 and ARFGAP1 inh 0.2.
For COc1ccc(C(=O)/C=C2/Sc3cc4c(cc3N2C)OCO4)cc1 the results were CSN deneddyl inh -9.9, HNF4A DNA FP 23.9, ASAP1 GAP inh -6.7 and ARFGAP1 inh 3.9.
COc1ccc(N2CCN(C(=O)c3ccc(C(C)(C)C)cc3)CC2)cc1 was read as CSN deneddyl inh -0.8, HNF4A DNA FP -1.8, ASAP1 GAP inh 4.3, ARFGAP1 inh 27.9* and ARFGAP1 confirm -3.8.
For O=C(COc1ccc(/C=N/NC(=O)c2ccncc2)cc1)Nc1ccccc1 the results were CSN deneddyl inh 1.9, HNF4A DNA FP 4.3, ASAP1 GAP inh 2.7 and ARFGAP1 inh -3.0.
Cc1ccc(-n2cc(CNCCc3ncc(C)[nH]3)c(-c3ccc(F)cc3)n2)cc1 was read as CSN deneddyl inh -3.1, HNF4A DNA FP 0.7, ASAP1 GAP inh 5.0 and ARFGAP1 inh 1.0.
Screening C/C(N)=C(/C#N)C(=O)CSc1nnc(C)n1-c1ccccc1 returned CSN deneddyl inh -0.5, HNF4A DNA FP 14.1, ASAP1 GAP inh -11.2 and ARFGAP1 inh 11.4.
`Cc1cc(C)c2nc(C)cc(N/N=C/c3ccc(O)cc3)c2c1` gave CSN deneddyl inh 3.7, HNF4A DNA FP 2.4, ASAP1 GAP inh 12.2, ARFGAP1 inh 26.1* and ARFGAP1 confirm 40.0*.
For O=C1C2C3C=CC(CC3)C2S(=O)(=O)C2C3C=CC(CC3)C12 (stereo not drawn) the results were CSN deneddyl inh 0.1, HNF4A DNA FP -1.2, ASAP1 GAP inh 5.7 and ARFGAP1 inh 8.8.
`Cc1cc(C)c2c(=N)c3ccccc3n(CCCCCCCCn3c4ccccc4c(=N)c4c(C)cc(C)nc43)c2n1` gave CSN deneddyl inh 96.2, HNF4A DNA FP 76.8, ASAP1 GAP inh 9.3, ARFGAP1 inh 25.5* and ARFGAP1 confirm -1.2.
For CC1(C)CC(=O)C=C(NCCN2CCN(C(=O)Nc3ccc(Cl)cc3)CC2)C1 the results were CSN deneddyl inh -0.3, HNF4A DNA FP 0.1, ASAP1 GAP inh -12.7, ARFGAP1 inh 32.8* and ARFGAP1 confirm -1.5.
CC1CC(C)CN(C(=O)COC(=O)c2cc3ccccc3cc2O)C1 (stereo not drawn) was read as CSN deneddyl inh -1.9, HNF4A DNA FP -0.2, ASAP1 GAP inh 11.6, ARFGAP1 inh 36.9* and ARFGAP1 confirm 32.1*.
CSc1ccc(/C=N/NC(=O)c2ccc3nc[nH]c3c2)cc1 was read as CSN deneddyl inh 3.5, HNF4A DNA FP 3.9, ASAP1 GAP inh 11.8, ARFGAP1 inh 27.6* and ARFGAP1 confirm 4.1.
`CC(C)NC(=O)c1ccccc1NC(=O)CN(c1ccc2c(c1)OCO2)S(C)(=O)=O` gave CSN deneddyl inh 6.6, HNF4A DNA FP -1.1, ASAP1 GAP inh -13.3, ARFGAP1 inh 30.0* and ARFGAP1 confirm 3.2.
Screening Cc1c(C)n(-c2ccccc2)c2ncnc(NCCN(C)C)c12 returned CSN deneddyl inh 1.0, HNF4A DNA FP 1.6, ASAP1 GAP inh 11.1, ARFGAP1 inh 25.0* and ARFGAP1 confirm -3.7.
